# Source: PubChem
# PGC1a Ac signal – raises PGC1a acetylation signal in U2OS cells | U2OS PGC1a acetylation AlphaScreen, overnight | activation, % at 15.6 µM | 350,000 compounds, 0.21% hits;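 active = every replicate reaching activation of at least 50%, whatever the mean replicate activation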;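 also: hits raise the AlphaScreen acetylation signal above neutral controls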
#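 System – flag-PGC1a/GCN5 U2OS cells · Quantity – 7000 U2OS cells per well · Signal – AlphaScreen proximity luminescence, anti-acetyl-lysine antibody · Schedule – overnight compound treatment, 37 °C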
# A number is an active result; 0 = inactive. Shown is part of a subset that was picked to be rich in hits.
SMILES,PGC1a Ac signal
CCOC(=O)CC(S(=O)(=O)c1ccccc1)S(=O)(=O)c1ccccc1,96
Cc1cc(C)nc(SCC(=O)OCN2C(=O)c3ccccc3C2=O)n1,67.1
COc1ccc(NC(=O)Cn2ncc(Cl)c(Cl)c2=O)cc1S(=O)(=O)N1CCOCC1,105
N#Cc1c(C#N)c(O)c2ccccc2c1O,0
Cc1cc(C)c2c(=O)[nH]n(C3CCCCCC3)c2n1,0
COc1ccc(NC(=O)/C(Cl)=C(/Cl)S(=O)Cc2ccccc2)cn1 (centres undefined),0
CCOC(=O)CSc1nc2cc3c(cc2cc1C#N)OCCO3,0
O=C(CSc1nc2ccc(Cl)cc2[nH]1)c1ccc2c(c1)OCO2,0
CN(C)c1ccc(Sc2ccc3nc(N)nc(N)c3c2)cc1,0
C[C@@H]1CN([C@@H](C)CO)C(=O)CCCn2nncc2CO[C@H]1CN(C)Cc1ccc(O)cc1,0
O=C(NC1CCCN(Cc2ccc(Cl)cc2)C1)c1ccccc1C(F)(F)F (centres undefined),0
CCC(=O)Nc1cccc(C(=O)/C=C/c2ccccc2)c1,0
Cc1[nH]c2ccccc2c1C(=O)/C=C/c1ccccc1,0
CCCCSc1ccc(NC(=O)c2cccnc2)cc1,70
CC/C(=C(\c1ccccc1)c1ccc(OCCN(C)C)cc1)c1ccccc1,124
C[C@@H]1CN([C@H](C)CO)S(=O)(=O)c2ccc(-c3cncnc3)cc2O[C@H]1CN(C)Cc1cccnc1,0
CCOc1ccc2nnc(-c3ccc(Br)cc3)n2n1,51.6
Cc1noc(C)c1NC(=O)Nc1ccc2c(c1)C(=O)N([C@@H](C)CO)C[C@@H](C)[C@@H](CN(C)CC1CCCCC1)OCCCC[C@H](C)O2,0
Cc1cc(C2=NNC(=NCCc3ccccc3)SC2)c(C)n1-c1c(C)n(C)n(-c2ccccc2)c1=O,0
Cc1ccc(NCC(=O)N/N=C\C(Br)=C\c2ccccc2)cc1,145.3
Cc1ccccc1-c1ccc(C2[C@@H]3CN(S(=O)(=O)c4ccccc4C)C[C@H]2N3)cc1 (some centres undefined),92
O=C(Nc1ccc(F)cc1F)N1CCCN(c2ccc([N+](=O)[O-])cn2)CC1,94.1
O=C1Nc2c(Br)cc(Br)c3cccc1c23,0
CC(C)N1CCc2c(sc(NC(=O)C3CCCCC3)c2C(N)=O)C1,0
C[C@@H]1CN([C@@H](C)CO)S(=O)(=O)c2ccc(C3=CCCCC3)cc2O[C@H]1CN(C)C,0
SMILES,PGC1a Ac signal
O=C(NCc1cccnc1)/C(=C\c1ccc(-c2cccc(Cl)c2)o1)S(=O)(=O)c1ccccc1,76
C=CCNc1nnc(SC2CC(=O)N(c3ccc(OC)cc3)C2=O)s1 (centres undefined),74.6
O=C(CN1CCOCC1)N[C@H]1CC[C@H](CCNC(=O)Nc2cc(F)ccc2F)O[C@H]1CO,0
CCOC(=O)c1ccc(NC(=O)Nc2ccc(F)cc2)cc1,0
Cc1noc(C)c1NC(=O)N(C)C[C@@H]1OCCCC[C@@H](C)Oc2ccc(N(C)C)cc2C(=O)N([C@@H](C)CO)C[C@H]1C,0
CC(=O)c1c(N2CCOCC2)nc(=O)n(-c2ccccc2)c1C,0
N#Cc1ccc(-c2ccc([C@@H]3[C@@H]4CN(S(=O)(=O)c5ccc(-c6ccccc6)cc5)C[C@H]3N4)cc2)cc1,0
CCOc1ccc(CN2CCNC(=O)C2CC(=O)NCc2ccccn2)cc1 (centres undefined),0
CN(C)C(=O)c1ccc(-c2ccc([C@@H]3[C@H]4CN(C(=O)CC5CC5)CC(=O)N4[C@H]3CO)cc2)cc1,0
COc1ccc(CCn2c(-c3ccc(OC)cc3)nc3c(c(=O)c4ccccc4n3C)c2=O)cc1,109
C=C(C(=O)c1ccccc1)C(C(=C)C(=O)c1ccccc1)c1ccc(OC)cc1,160
COc1ccc(/C=N/NC(=O)Cn2cnc3ccccc3c2=O)cc1OC,0
COc1cccc2sc(Nc3nc(-c4ccccn4)cs3)nc12,60
COc1ccccc1NC(=O)/C=C1\SCC(=O)N1C,0
CC[C@H](C)[C@@H]1NC(=O)[C@@H](CC(C)C)NC(=O)[C@H](C(C)C)NC(=O)[C@H]2CSSC[C@H](NC1=O)C(=O)N2,0
Nn1cnnc1N/N=C/c1ccc(Cl)c([N+](=O)[O-])c1,0
CO[C@@H]1CN(C)C(=O)c2ccc(NS(C)(=O)=O)cc2OC[C@@H](C)N(Cc2nccs2)C[C@@H]1C,0
Cc1ccc(C)c(C(=O)Cn2ncc(Cl)c(Cl)c2=O)c1,485
Cn1nnnc1SCC(=O)NCc1cccc(C(=O)O)c1,0
O=C(Nc1ccc(F)cc1)N1C[C@@H]2N[C@H](C1)C2c1ccc(/C=C/c2ccccc2)cc1 (some centres undefined),59
Cc1noc(C)c1NC(=O)N(C)C[C@@H]1Oc2c(NS(=O)(=O)c3cn(C)cn3)cccc2C(=O)N([C@@H](C)CO)C[C@@H]1C,0
COc1ccc(C(NC(=O)c2c(F)c(F)c(F)c(F)c2F)c2ccccc2)cc1 (centres undefined),0
Cc1cc(C)nc(NC(=O)NS(=O)(=O)Nc2ccc(Br)cn2)n1,0
N#C/C(=C/c1ccc(N2CCCCCC2)o1)c1ccc(F)cc1,91.1
CCOc1ccc(S(=O)(=O)N(C)c2ccc(OCC(=O)N3c4ccc(C)cc4C4CN(C)CCC43)cc2)cc1 (centres undefined),0
SMILES,PGC1a Ac signal
CCOC(=O)c1nc(S(C)(=O)=O)ncc1Cl,132
O=C(c1ccc(CN2CCOCC2)cc1)N1CCN(Cc2ccccc2)CC1,0
CCOC(=O)c1cn(-c2ccccc2)nc1-c1cccnc1,77.4
COc1cc(Cn2c(N)c(C#N)c3nc4ccccc4nc32)cc(OC)c1,52
O=S(=O)(Nc1nc2c(s1)CCCC2)c1ccc(F)cc1,0
COc1ccccc1C1c2c(C)nn(-c3ccccc3)c2NC(=O)C1NC(=O)c1ccccc1 (centres undefined),0
O=C(OCCCN1CCCCC1)c1ccc(O)cc1,0
COc1ccc(C(=O)Nc2cccc(S(C)(=O)=O)c2)cc1OC,0
O=C(Cn1ncc(Cl)c(Cl)c1=O)N1CCN(S(=O)(=O)c2ccc3ccccc3c2)CC1,0
O=C(CSc1ccc(Cl)cc1)N/N=C/c1ccc([N+](=O)[O-])o1,92
Cc1ccc2oc(Nc3nc(C)c(C)c(C)n3)nc2c1,0
Cc1ccccc1-c1nc(SCc2ccccn2)c2c(=O)n(C)c(=O)n(C)c2n1,0
CCCCSCCCNC(=O)c1cn(C)c2ccc(S(=O)(=O)N3CCCC3)cc2c1=O,0
Cc1c(CNCCc2ccc(Cl)cc2)c(C(=O)O)c(C)n1-c1ccccc1,0
CCCNC(=O)N(C)C[C@H]1Oc2cc(C#CCC(C)C)ccc2S(=O)(=O)N([C@@H](C)CO)C[C@H]1C,0
Cc1cc(C=O)c(C)n1-c1ccc(NC2CCCC2)c([N+](=O)[O-])c1,0
COC(=O)/C(=C\Nc1cccc(Cl)c1C)c1ncc(C(F)(F)F)cc1Cl,0
COc1ccc(/C=N/NC(=O)c2ccn[nH]2)cc1CN1CCOCC1,0
CC(Nc1ccccc1)c1cc(Cl)ccc1O (centres undefined),0
CCCc1nnc(NC(=O)CN2CCOCC2)s1,93
COc1ccc(C2c3[nH]c4ccccc4c3C[C@H]3C(=O)N(c4ccccc4C(=O)N4CCC[C@@H]4C(=O)O)C(=O)N23)cc1 (some centres undefined),0
O=C1C=C(c2cc3ccccc3s2)CCC1,58.2
OC(c1ccc(Cl)cc1Cl)C(Cc1cccnc1)n1cncn1 (centres undefined),59
C#CCN(C[C@@H]1[C@@H](OC(=O)NC2CCCC2)[C@@H](OC(=O)NC2CCCC2)Cn2c(=O)ccc(=O)n21)S(=O)(=O)c1ccc(C)cc1,111
O=C(Nc1nc2c(s1)CN(Cc1ccccc1)CC2)c1c(F)cccc1F,0
Cc1ccc2nsnc2c1NC(=O)c1ccc([N+](=O)[O-])o1,0
